Assay results from different studies.
Lines come from different studies, so protocols differ.
Cell line: RAW264.7

C[C@]12C=CC(=O)C=C1CC[C@@H]1[C@@H]2[C@@H](O)C[C@@]2(C)[C@H]1CC[C@]2(O)C(=O)CO — IC50 (NO release, inhibitor, Griess; 24 h, LPS-stimulated): 0.2 µg/mL
C[C@@H]1C[C@H]2[C@@H]3CCC4=CC(=O)C=C[C@]4(C)[C@@]3(F)[C@@H](O)C[C@]2(C)[C@@]1(O)C(=O)CO — IC50 (NO release, inhibitor, Griess; LPS-stimulated): 13.1 µM
COc1ccc(C[C@H](N)C(=O)N[C@H]2[C@@H](O)[C@H](n3cnc4c(N(C)C)ncnc43)O[C@@H]2CO)cc1 — IC50 (cell growth or viability, resazurin; 72 h): 1.54 µM
C=C1CC[C@@H]2[C@](C)(CO)[C@H](O)CC[C@@]2(C)[C@@H]1C/C=C1/C(=O)OC[C@H]1O — IC50 (NO release, inhibitor, Griess; 24 h, LPS-stimulated): 48.6 µM
CCOc1ccc(Nc2c3c(nc4ccccc24)CCC3)cc1 — IC50 (cell growth or viability, resazurin; 72 h): 38.4 µM
[H]/N=C(/NC)NCCC[C@H](N)C(=O)O — IC50 (NO release, inhibitor, Griess; LPS-stimulated): 21.8 µM
COc1ccc2c(c1)c(CC(=O)O)c(C)n2C(=O)c1ccc(Cl)cc1 — IC50 (NO release, inhibitor, Griess; 24 h, LPS-stimulated): 26.5 µM
[H]/N=C(/NC)NCCC[C@H](N)C(=O)O — inhibition (NO release, inhibitor, Griess; 250 µg/mL, 24 h, LPS-stimulated): 97.1%
